This is an account of results in ChEMBL document CHEMBL3244060, “Methotrexate analogues. 8. Synthesis and biological evaluation of bisamide derivatives as potential prodrugs” (J Med Chem, 1977).

≈ marks a conversion by molar mass, not a printed value. Calls of active or inactive are those of the source. The rule behind the calls is not given here.

In series [1] the test system is CCRF-CEM. Description: Cytotoxicity against human CCRF-CEM cells assessed as growth inhibition. The class given is functional. The conditions noted are these: read-out: ID50 (the source's name).
Series [2] relates to L1210. Description: Antitumor activity against mouse L1210 cells allografted in mouse assessed as median survival time at 525 mg/kg, ip qd administered every 3 days for 7 days. The class given is functional. The conditions noted are these: route intraperitoneal. In a few lines:
(§1)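 Mice were inoculated ip with 10^5 L1210 leukemia cells on day 0. Dosing was ip on days 1, 4 and 7 in 10% Tween 80, with the methotrexate disodium salt in water, over 15–525 mg/kg. Survival was recorded in days as the range and median per group, with 5 treated and 10-15 untreated controls.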

Series [3] relates to L1210. In words: Antitumor activity against mouse L1210 cells allografted in mouse assessed as increase in life span at 150 mg/kg, ip qd administered every 3 days for 7 days relative to control. The class given is functional. The conditions noted are these: route intraperitoneal. In a few lines: (§2)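 L1210 cells (10^5) implanted ip in mice on day 0. Compounds given ip in 10% Tween 80 on days 1, 4 and 7, at doses from 15 to 525 mg/kg. Methotrexate was given as the disodium salt in aqueous solution. Groups had 5 treated and 10-15 control animals. %ILS = 100 × (T − C)/C, where T and C are median survival days of treated and control mice.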

The subject of series [4] is L1210. In words: Antitumor activity against mouse L1210 cells allografted in mouse assessed as median survival time at 350 mg/kg, ip qd administered every 3 days for 7 days. It is filed as functional. Particulars: route intraperitoneal. The method in brief:
as §1

Series [5] relates to Serum. In words: Prodrug conversion in rat whole serum assessed as formation of methotrexate at 0.006 g measured up to 24 hrs by TLC analysis. The class given is ADME. The method in brief:
(§3)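 Fresh rat serum 0.9 mL plus compound 0.006 g in 0.1 mL Me2SO, incubated at 37 °C with gentle shaking for up to 24 h. Cooled on ice, diluted 1.5-fold with methanol to precipitate protein, centrifuged. Supernatant run on fluorescent cellulose TLC developed with 0.5 M phosphate buffer pH 7.4 to detect parent compound and metabolites.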

The test system of series [6] is L1210. Description: Antitumor activity against mouse L1210 cells allografted in mouse assessed as median survival time at 225 mg/kg, ip qd administered every 3 days for 7 days. It is filed as functional. The conditions noted are these: route intraperitoneal. The method in brief:
as §1

Series [7] deals with L1210. Description: Antitumor activity against mouse L1210 cells allografted in mouse assessed as median survival time at 150 mg/kg, ip qd administered every 3 days for 7 days. It is filed as functional. Particulars: route intraperitoneal. The method in brief: as §1
For series [8], the target named is Dihydrofolate reductase (Lactobacillus casei) (UniProt P00381). In words: Inhibition of methotrexate-resistant Lactobacillus casei ATCC 7469 dihydrofolate reductase. Particulars: Lacticaseibacillus casei.
The subject of series [9] is L1210. Description: Antitumor activity against mouse L1210 cells allografted in mouse assessed as increase in life span at 525 mg/kg, ip qd administered every 3 days for 7 days relative to control. The class given is functional. Particulars: route intraperitoneal. The method in brief: as §2
Series [10] deals with L1210. In words: Antitumor activity against mouse L1210 cells allografted in mouse assessed as increase in life span at 225 mg/kg, ip qd administered every 3 days for 7 days relative to control. The class given is functional. Particulars: route intraperitoneal. The method in brief:
as §2

In series [11] the test system is L1210. In words: Antitumor activity against mouse L1210 cells allografted in mouse assessed as increase in life span at 350 mg/kg, ip qd administered every 3 days for 7 days relative to control. It is filed as functional. Particulars: route intraperitoneal. In a few lines:
as §2

A short description of series [12]: Cytotoxicity against RBL cells assessed as growth inhibition. The class given is functional. Particulars: Rattus norvegicus, read-out: ID50 (the source's name).
The test system of series [13] is Plasma. Description: Drug level in mouse plasma treated with methotrexate bis(benzylamide) at 100 mg/kg, ip measured after 6 to 24 hrs by TLC analysis. The class given is ADME, organism-based. Details: dose 100 mg/kg, route intraperitoneal. Particulars: in vivo. In a few lines: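 Normal mice received a single ip dose of 100 mg/kg in 10% Tween 80. One animal was killed at 6 h and one at 24 h. Blood was taken by ocular puncture with a heparinized syringe and the red cells spun down. Plasma 0.2 mL was cooled on ice and diluted with methanol 0.4 mL to precipitate protein, then centrifuged. Analysed by cellulose TLC developed in 0.5 M phosphate buffer pH 7.4.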

The subject of series [14] is Serum. Description: Drug level in rat whole serum treated with methotrexate di-n-butyl ester measured after 1 hr by TLC analysis. The class given is ADME, cell-free. The method in brief:
as §3

Series [15] relates to Serum. In words: Prodrug conversion in rat whole serum assessed as formation of methotrexate measured after 1 hr by TLC analysis. The class given is ADME. The method in brief:
as §3

Series [16] relates to Mus musculus. In words: Toxicity in mouse allografted with mouse L1210 cells at 15 to 525 mg/kg, ip qd administered every 3 days for 7 days. The class given is organism-based. Details: dose 15-525 mg/kg, route intraperitoneal. Particulars: in vivo. The method in brief:
(§4)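 Mice inoculated ip with 10^5 L1210 cells on day 0. Test agents injected ip in 10% Tween 80 on days 1, 4 and 7; doses 15 to 525 mg/kg. Positive control given as disodium salt in aqueous solution. Test groups of 5, control groups of 10-15. Median survival scored; %ILS = 100 × (T − C)/C.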

Series [17] relates to L1210. Description: Antitumor activity against mouse L1210 cells allografted in mouse assessed as increase in life span at 15 to 525 mg/kg, ip qd administered every 3 days for 7 days. It is filed as functional, organism-based. In a few lines: as §4
Series [18] has as its system L1210. Description: Antitumor activity against mouse L1210 cells allografted in mouse assessed as increase in life span at 0.18 mg/kg, sc administered daily up to death started on day 5 post tumor implantation relative to control. It is filed as functional. Particulars: 120 h, route subcutaneous.
In series [19] the test system is L1210. In words: Antitumor activity against mouse L1210 cells allografted in mouse assessed as increase in life span at 7 mg/kg, sc administered daily up to death started on day 5 post tumor implantation relative to control. It is filed as functional. The conditions noted are these: 120 h, route subcutaneous.
The subject of series [20] is L1210. In words: Antitumor activity against mouse L1210 cells allografted in mouse assessed as increase in life span at 15 mg/kg, ip qd administered every 3 days for 7 days relative to control. The class given is functional. The conditions noted are these: route intraperitoneal. In a few lines: as §2
In series [21] the test system is L1210. Description: Antitumor activity against mouse L1210 cells allografted in mouse assessed as median survival time at 25 mg/kg, ip qd administered every 3 days for 7 days. It is filed as functional. Particulars: route intraperitoneal. In a few lines: as §1
Series [22] concerns L1210. In words: Antitumor activity against mouse L1210 cells allografted in mouse assessed as increase in life span at 25 mg/kg, ip qd administered every 3 days for 7 days relative to control. It is filed as functional. Particulars: route intraperitoneal. In a few lines:
as §2

The subject of series [23] is L1210. Description: Antitumor activity against mouse L1210 cells allografted in mouse assessed as median survival time at 15 mg/kg, ip qd administered every 3 days for 7 days. The class given is functional. Particulars: route intraperitoneal. In a few lines: as §1

Sequence of Dihydrofolate reductase (Lactobacillus casei) (P00381 whole entry): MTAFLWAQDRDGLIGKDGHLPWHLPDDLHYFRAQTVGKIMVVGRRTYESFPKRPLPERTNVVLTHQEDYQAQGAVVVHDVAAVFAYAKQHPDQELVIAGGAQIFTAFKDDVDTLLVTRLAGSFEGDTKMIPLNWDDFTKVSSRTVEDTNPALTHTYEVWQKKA

What is called ILS is the gain in survival time of treated over control animals, in per cent. As to `CCCNC(=O)CC[C@H](NC(=O)c1ccc(N(C)Cc2cnc3nc(N)nc(N)c3n2)cc1)C(=O)NCCC`, the IC50 in [1] was found to be 7 mg/L (≈ 13 µM). Further, the MST in series [2] came to 13 days; in [4] it was 13 days; in [6] it was 14 days; in [7], 11 days. In addition, the ILS at 150 mg/kg in [3] amounted to 0%. For the same compound, in series [5], the Drug metabolism result is recorded as “metabolite_notdetected”. The compound further gave an ID50 in [8] of 1.8 ×10⁻⁷ M. For the same compound, in [9], the ILS at 525 mg/kg came to 18%. In addition, the ILS at 225 mg/kg in [10] was determined as 27%. In addition, the ILS at 350 mg/kg in [11] was found to be 18%.

On to `CN(Cc1cnc2nc(N)nc(N)c2n1)c1ccc(C(=O)N[C@@H](CCC(=O)O)C(=O)O)cc1` [METHOTREXATE], for which the IC50 in [12] and in series [1] was 0.003 mg/L (≈ 0.0066 µM) each time. Also, the Drug metabolism result in series [13] and in [14] was “metabolite_detected” each time.

As to `CCCCOC(=O)CC[C@H](NC(=O)c1ccc(N(C)Cc2cnc3nc(N)nc(N)c3n2)cc1)C(=O)OCCCC`, the IC50 in series [1] was determined as 0.032 mg/L (≈ 0.0565 µM). This compound also came in with an ID50 in series [8] of 5 ×10⁻⁷ M. Also, the Drug metabolism entry in series [15] is reported as “metabolite_detected”.

In the case of `CN(C)CCCNC(=O)CC[C@H](NC(=O)c1ccc(N(C)Cc2cnc3nc(N)nc(N)c3n2)cc1)C(=O)NCCCN(C)C`, in series [16], the Activity entry is recorded as “Toxic”. The outcome in series [17] was inactive.

Take `Nc1nc(N)c2nc(CNc3ccc(C(=O)N[C@@H](CCC(=O)O)C(=O)O)cc3)cnc2n1` [AMINOPTERIN]: the ILS at 0.18 mg/kg in series [18] turned out to be 30%.

`COc1ccc(CCNC(=O)CC[C@H](NC(=O)c2ccc(N(C)Cc3cnc4nc(N)nc(N)c4n3)cc2)C(=O)NCCc2ccc(OC)c(OC)c2)cc1OC`: the IC50 in series [1] was more than 10 mg/L.

`CN(Cc1cnc2nc(N)nc(N)c2n1)c1ccc(C(=O)N[C@@H](CCC(=O)NCCc2ccccc2)C(=O)NCCc2ccccc2)cc1`: the IC50 in [1] is more than 10 mg/L.

For `Nc1nc(N)c2nc(CNc3ccc(C(=O)N[C@@H](CCC(=O)NCc4ccccc4)C(=O)NCc4ccccc4)cc3)cnc2n1`, the ILS at 7 mg/kg in series [19] turned out to be 30%.

Consider `CN(Cc1cnc2nc(N)nc(N)c2n1)c1ccc(C(=O)N[C@@H](CCC(=O)[O-])C(=O)[O-])cc1.[Na+].[Na+]` [METHOTREXATE SODIUM], for which the ILS at 15 mg/kg in [20] turned out to be 66%. Besides, the figures for the MST in series [21] and in series [23] were 18 days and 15 days, respectively. In addition, the ILS at 25 mg/kg in series [22] is 100%.
